This is an account of results in ChEMBL document CHEMBL5244265 (Bioorg Med Chem, 2020).

A short description of experiment [1]: Inhibition of Bacillus licheniformis Proteinase A using Z-GPR-AMC as substrate by fluorescence based analysis. The method, boiled down:
(§1)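 Each enzyme was read as a time course of rising fluorescence from cleavage of its AMC-labelled peptide substrate. The initial linear slope (signal/min) was analysed. Non-human sources: chymotrypsin from bovine pancreas, proteinase A from B. licheniformis, proteinase K from T. album limber.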

Experiment [2] concerns the target T1, Kallikrein-7 (Homo sapiens, UniProt P49862). The experiment in a line: Inhibition of human recombinant kallikrein 7 (23 to 252 residues) using MCA-RPKPVE-Nval-WRK(Dnp)-NH2 as substrate by fluorescence based analysis relative to tutuilamide A. In outline: (§2)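 Fluorogenic assay with HNE (MeOSucAAPV-AMC substrate) or human KLK7 ([…] substrate). Test compounds ran as a 10-dose, 3-fold dilution series from 1 μM in duplicate, with controls tested in the same run. Activity was taken from the initial linear slope of the fluorescence increase over time. Results are mean of n = 2, expressed relative to 0.5% DMSO vehicle.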
Target sequence in this assay (P49862 30-253 limits assumed): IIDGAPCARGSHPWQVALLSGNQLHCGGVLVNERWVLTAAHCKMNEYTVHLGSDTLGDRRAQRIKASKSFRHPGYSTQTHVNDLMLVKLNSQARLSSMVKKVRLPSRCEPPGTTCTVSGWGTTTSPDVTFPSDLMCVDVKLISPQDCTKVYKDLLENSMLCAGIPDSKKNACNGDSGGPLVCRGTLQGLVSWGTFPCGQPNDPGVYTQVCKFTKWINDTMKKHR

Experiment [3] has as its target T1, Kallikrein-7. The experiment in a line: Inhibition of human recombinant kallikrein 7 (23 to 252 residues) using MCA-RPKPVE-Nval-WRK(Dnp)-NH2 as substrate by fluorescence based analysis. In outline:
as §2
Target sequence in this assay (P49862 whole entry, the tested form may be a part): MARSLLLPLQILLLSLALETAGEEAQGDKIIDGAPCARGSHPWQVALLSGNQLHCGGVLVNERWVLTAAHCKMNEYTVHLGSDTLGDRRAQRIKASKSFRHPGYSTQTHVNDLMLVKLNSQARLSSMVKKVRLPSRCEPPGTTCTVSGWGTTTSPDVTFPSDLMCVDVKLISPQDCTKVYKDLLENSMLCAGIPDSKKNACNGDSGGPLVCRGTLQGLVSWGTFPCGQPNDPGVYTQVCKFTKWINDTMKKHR

Experiment [4] concerns the target T2, Neutrophil elastase (Homo sapiens) (UniProt P08246).
T2 sequence (whole entry): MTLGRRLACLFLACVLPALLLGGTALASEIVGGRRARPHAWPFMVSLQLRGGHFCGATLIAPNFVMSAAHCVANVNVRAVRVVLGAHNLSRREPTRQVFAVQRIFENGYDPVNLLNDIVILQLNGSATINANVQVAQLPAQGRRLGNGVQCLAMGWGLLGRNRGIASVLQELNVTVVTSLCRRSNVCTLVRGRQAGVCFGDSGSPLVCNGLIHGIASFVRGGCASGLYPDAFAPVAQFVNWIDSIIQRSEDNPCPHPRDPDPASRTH
The experiment is described as follows: Inhibition of elastase in human neutrophil using N-(OMe-succinyl)-Ala-Ala-Pro-Val-p-nitroanilide as substrate preincubated with enzyme for 15 mins followed by substrate addition and measured every 30s for 30 mins by absorbance based analysis relative to tutuilamide A. The following applies: time 45.0 min. In outline:
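Human neutrophil elastase, from a 100 μg/mL enzyme stock in 0.1 M Tris–0.5 M NaCl (pH 7.5), was preincubated with compound at varying doses or DMSO vehicle for 15 min at room temperature in the same buffer. The p-nitroanilide substrate was added from a 2 mM stock, and A405 was read every 30 s for 30 min. Activity was taken as the initial slope, expressed as % of the uninhibited reaction, and IC50 came from dose-response.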

The target in experiment [5] is T1, Kallikrein-7. The experiment in a line: Inhibition of KLK7 (unknown origin). The method, boiled down:
as §2
Target sequence in this assay (P49862 whole entry, the tested form may be a part): as the sequence (P49862 whole entry, the tested form may be a part) above

The nature of experiment [6]: Inhibition of chymotrypsin in bovine pancreas using Suc-AAPF-AMC as substrate by fluorescence based analysis. The format is tissue-based, Bos taurus. The method, boiled down: as §1
For another experiment, the system named is Bacillus licheniformis. The experiment in a line: Inhibition of Bacillus licheniformis Proteinase A using Z-GPR-AMC as substrate by fluorescence based analysis relative to leupeptin. In outline: as §1
The target of experiment [7] is T1, Kallikrein-7. The experiment is described as follows: Inhibition of human recombinant kallikrein 7 (23 to 252 residues) using MCA-RPKPVE-Nval-WRK(Dnp)-NH2 as substrate by fluorescence based analysis relative to gabexate mesylate. In outline:
as §2
Target sequence in this assay (P49862 30-253 limits assumed): as the sequence (P49862 30-253 limits assumed) above

Experiment [8] addresses T3, Neutrophil elastase (Homo sapiens, UniProt P08246).
T3 sequence (P08246 whole entry): T2 sequence (whole entry)
The experiment is described as follows: Inhibition of elastase in human neutrophil using N-(OMe-succinyl)-Ala-Ala-Pro-Val-p-nitroanilide as substrate preincubated with enzyme for 15 mins followed by substrate addition and measured every 30s for 30 mins by absorbance based analysis. The method, boiled down:
(§3)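 HNE stock at 100 μg/mL and substrate stock at 2 mM, both in 0.1 M Tris–0.5 M NaCl pH 7.5. Compound or DMSO was preincubated with enzyme in the same buffer for 15 min at room temperature, then substrate was added. A405 was read every 30 s for 30 min. Activity was taken from the initial slope as a percentage of the uninhibited reaction.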

The nature of experiment [9]: Inhibition of porcine pancreatic elastase. More on the design: species or system Sus scrofa.
Experiment [10] can be described thus: Inhibition of Tritirachium album limber Proteinase K using H-D-CHA -Ala-Arg-AMC.2AcOH as substrate by fluorescence based analysis. On the set-up: species or system Parengyodontium album. The method, boiled down: as §1
Experiment [11] concerns the target T2, Neutrophil elastase (Homo sapiens). The experiment in a line: Inhibition of elastase in human neutrophil using N-(OMe-succinyl)-Ala-Ala-Pro-Val-p-nitroanilide as substrate preincubated with enzyme for 15 mins followed by substrate addition and measured every 30s for 30 mins by absorbance based analysis relative to sivelestat. To be noted: time 45.0 min. In outline:
as §3

The target of experiment [12] is T3, Neutrophil elastase. The experiment in a line: Inhibition of elastase in human neutrophil using MeOSuc-AAPV-AMC as substrate by fluorescence based analysis. The class given is cell-based. In outline:
as §2

The next experiment concerns Parengyodontium album. The experiment in a line: Inhibition of Tritirachium album limber Proteinase K using H-D-CHA -Ala-Arg-AMC.2AcOH as substrate by fluorescence based analysis relative to proteinase K inhibitor. In outline:
as §1

Experiment [13] has as its target T2, Neutrophil elastase (Homo sapiens). The experiment in a line: Inhibition of elastase in human neutrophil using MeOSuc-AAPV-AMC as substrate by fluorescence based analysis relative to sivelestat. The class given is cell-based. The method, boiled down:
as §2

Experiment [14] has the same target. The experiment in a line: Inhibition of elastase in human neutrophil using N-(OMe-succinyl)-Ala-Ala-Pro-Val-p-nitroanilide as substrate preincubated with enzyme for 15 mins followed by substrate addition and measured every 30s for 30 mins by absorbance based analysis relative to symplostatin 5. The following applies: time 45.0 min. In outline:
as §3

Experiment [15] can be described thus: Selectivity ratio of IC50 for chymotrypsin in bovine pancreas to IC50 for human neutrophil elastase.

Usually IC50 stands for the concentration needed to halve the response being measured. In turn, `CC(=O)N[C@@H](CC(C)C)C(=O)N[C@@H](CC(C)C)C(=O)N[C@H](C=O)CCCNC(=N)N` [LEUPEPTIN] showed an IC50 in [1] of 129000 nM.
`C/C=C1\NC(=O)[C@@H](NC(=O)[C@H](CCC(N)=O)NC(=O)CCCCC)[C@@H](C)OC(=O)[C@H](C(C)C)NC(=O)[C@H](Cc2ccc(O)cc2)N(C)C(=O)[C@H](Cc2ccccc2)N2C(=O)[C@H](CC[C@H]2O)NC1=O` [LYNGBYASTATIN 7]: the fold change (FC) is 1.6 on Kallikrein-7 [2] and 1.5 in experiment [4]. For the same compound, the IC50 at Kallikrein-7 [3] worked out at 3.1 nM.
In turn, `CC[C@H](C)[C@@H]1NC(=O)[C@H](Cc2ccc(OCc3ccn(C)n3)cc2)N(C)C(=O)[C@H]([C@@H](C)CC)N2C(=O)[C@H](CC[C@H]2O)NC(=O)[C@H](CC(C)C)NC(=O)[C@@H](NC(=O)[C@H](CCC(N)=O)NC(=O)C(C)C)[C@@H](C)OC1=O` gave an IC50 on Kallikrein-7 [5] of 0.2 nM.
In the case of `C/C=C1\NC(=O)[C@@H](NC(=O)[C@@H](NC(=O)[C@H](C)NC(=O)C/C(C)=C/Cl)[C@@H](C)CC)[C@@H](C)OC(=O)[C@H](C(C)C)NC(=O)[C@H](Cc2ccc(O)cc2)N(C)C(=O)[C@H](Cc2ccccc2)N2C(=O)[C@H](CC[C@H]2O)NC1=O`, the IC50 in experiment [6] was 97.4 nM; on Neutrophil elastase [8] it was 44 nM; in [9], 1.2 nM; on Kallikrein-7 [3], 5 nM; in [10], 12.3 nM; against Neutrophil elastase [12], 0.73 nM. In addition, in experiment [1], the IC50 came out at 31.3 nM. Besides, the fold change (FC) amounted to 4000 with Bacillus licheniformis; 5680 on Kallikrein-7 [7]; 2.9 in [11]; 15 with Parengyodontium album; 5 in experiment [13]; 2.1 in experiment [14]. Besides, the Ratio IC50 in experiment [15] was found to be 100.
With `CC[C@@H](C)[C@H]1C(=O)N(C)[C@@H](Cc2ccc(O)cc2)C(=O)N[C@H]([C@H](C)CC)C(=O)O[C@H](C)[C@H](NC(=O)[C@H](CCC(N)=O)NC(=O)C(C)C)C(=O)N[C@@H](CC(C)C)C(=O)N[C@H]2CC[C@@H](O)N1C2=O`, the IC50 against Kallikrein-7 [5] is 1 nM.
For the compound `CCOC(=O)c1ccc(OC(=O)CCCCCNC(=N)N)cc1`, the IC50 at Kallikrein-7 [3] turned out to be 28400 nM.
